Results: ChEMBL document CHEMBL3804768, “Structure-Activity Relationship Studies of Mitogen Activated Protein Kinase Interacting Kinase (MNK) 1 and 2 and BCR-ABL1 Inhibitors Targeting Chronic Myeloid Leukemic Cells” (J Med Chem, 2016)
Values after ≈ are worked out from the molar mass of the structure shown.

Tests used:
Bcr/Abl fusion protein = Bcr/Abl fusion protein (Homo sapiens, UniProt P00519); test: Inhibition of BCR fused full length human recombinant N-terminal His-tagged ABL (2 to 1130 residues) expressed in baculovirus expression system using FL-peptide 2 substrate preincubated for 10 mins followed by substrate addition measured after 60 mins by mobility shift assay
[1] = target: MAP kinase-interacting serine/threonine-protein kinase 1 (Homo sapiens, UniProt Q9BUB5); test: Inhibition of N-terminal GST-tagged MNK1 kinase domain (37 to 341 residues) (unknown origin) expressed in Escherichia coli BL21(DE3) cells using JH3 peptide substrate preincubated for 10 mins followed by substrate addition measured after 60 mins by mobility shift assay
[2] = target: MAP kinase-interacting serine/threonine-protein kinase 2 (Homo sapiens, UniProt Q9HBH9); test: Inhibition of N-terminal GST-tagged MNK2 kinase domain (72 to 385 residues) (unknown origin) expressed in Escherichia coli BL21(DE3) cells using JH3 peptide substrate preincubated for 10 mins followed by substrate addition measured after 60 mins by mobility shift assay
[3] = target: MAP kinase-interacting serine/threonine-protein kinase 1/2 (Homo sapiens, UniProt Q9HBH9+Q9BUB5); test: Inhibition of MNK1/MNK2 in human HeLa cells assessed as reduction in phosphorylation of eIF4E at Ser209 after 2 hrs by AlphaScreen SureFire assay; type: cell-based
Summary of the method: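 HeLa cells were grown in DMEM with 10% FBS and penicillin/streptomycin, seeded at 30,000 per well and left 24 h. They were then exposed to serially diluted compound in serum-free DMEM for 2 h at 37 °C and lysed with shaking for 20 min. Phospho-eIF4E Ser209 was read by AlphaScreen SureFire with 2 h acceptor and 2 h donor steps at room temperature. Dose response was run in triplicate.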

Cytochrome P450 2D6 = Cytochrome P450 2D6 (Homo sapiens, UniProt P10635); test: Inhibition of CYP2D6 (unknown origin); type: ADME
[4] = Thermodynamic solubility in pH 4 pION buffer at 500 uM incubated for 18 hrs by UV-spectrophotometry; type: physicochemical; settings: read-out: Therm_solubility
[5] = target: Tyrosine-protein kinase ABL1 (Homo sapiens, UniProt P00519, T315I); test: Inhibition of full length human recombinant N-terminal His-tagged ABL (2 to 1130 residues) T315I mutant expressed in baculovirus expression system using FL-peptide 2 substrate preincubated for 10 mins followed by substrate addition measured after 60 mins by mobility shift assay
Summary of the method: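 Buffer is 100 mM HEPES pH 7.5, 10 mM MgCl2, 0.004% Tween 20, 1 mM DTT, 0.003% Brij L23. Enzyme and compound sit 10 min before ATP/substrate is added. The reaction runs 60 min at room temperature, is stopped with 10 mM EDTA, and is read by mobility shift.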

K562 [6] = test: Antiproliferative activity against human K562 cells over expressing eIF4E after 48 hrs by Cell-Titer-Glo luminescent cell viability assay; type: functional; settings: K562, 48 h
Summary of the method: (§1)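 Cells seeded at 5000 per well in growth medium, exposed to serial doses from 0.003 μM to 50 μM for 48 h at 37 °C, 5% CO2. Viability was read by CellTiter-Glo luminescence and GI50 taken from the dose-response curve. Dose response was run in triplicate and the curve repeated twice. K562 eIF4E-overexpressing cells were cultured in RPMI with 10% FBS.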

Cytochrome P450 3A4 = Cytochrome P450 3A4 (Homo sapiens, UniProt P08684); test: Inhibition of CYP3A4 (unknown origin); type: ADME
[7] = Permeability of compound by PAMPA; type: ADME; settings: read-out: permeability
[8] = Antiproliferative activity against human EM2 cells after 48 hrs by Cell-Titer-Glo luminescent cell viability assay; type: functional; settings: EM-2, 48 h; summary of the method: as §1
K562 [9] = test: Antiproliferative activity against human K562 cells after 48 hrs by Cell-Titer-Glo luminescent cell viability assay; type: functional; settings: K562, 48 h; summary of the method: as §1
[10] = Antiproliferative activity against human JURL-MK1 cells after 48 hrs by Cell-Titer-Glo luminescent cell viability assay; type: functional; settings: JURL-MK1, 48 h
K562 [11] = test: Antitumor activity against human K562 cells over expressing eIF4E xenografted in NOD-SCID mouse assessed as tumor growth inhibition at 200 mg/kg, po qd administered through oral gavage for 14 days relative to control; type: functional; settings: 336 h, read-out: TGI
Summary of the method: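 Female SCID mice, 7-10 weeks old, received 1 x 10^7 K562 eIF4E-overexpressing cells subcutaneously. At tumor volumes of 75-245 mm³ (w²×l/2) mice were randomized and gavaged once daily for 14 days at 10 mL/kg.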

[12] = Antiproliferative activity against human BV173 cells after 48 hrs by Cell-Titer-Glo luminescent cell viability assay; type: functional; settings: BV-173, 48 h; summary of the method: as §1
[13] = Antiproliferative activity against human KCL22 cells after 48 hrs by Cell-Titer-Glo luminescent cell viability assay; type: functional; settings: KCL-22, 48 h
[14] = Thermodynamic solubility in pH 7 pION buffer at 500 uM incubated for 18 hrs by UV-spectrophotometry; type: physicochemical; settings: read-out: Therm_solubility

Chain of MAP kinase-interacting serine/threonine-protein kinase 1 (Q9BUB5 whole entry, the tested form may be a part): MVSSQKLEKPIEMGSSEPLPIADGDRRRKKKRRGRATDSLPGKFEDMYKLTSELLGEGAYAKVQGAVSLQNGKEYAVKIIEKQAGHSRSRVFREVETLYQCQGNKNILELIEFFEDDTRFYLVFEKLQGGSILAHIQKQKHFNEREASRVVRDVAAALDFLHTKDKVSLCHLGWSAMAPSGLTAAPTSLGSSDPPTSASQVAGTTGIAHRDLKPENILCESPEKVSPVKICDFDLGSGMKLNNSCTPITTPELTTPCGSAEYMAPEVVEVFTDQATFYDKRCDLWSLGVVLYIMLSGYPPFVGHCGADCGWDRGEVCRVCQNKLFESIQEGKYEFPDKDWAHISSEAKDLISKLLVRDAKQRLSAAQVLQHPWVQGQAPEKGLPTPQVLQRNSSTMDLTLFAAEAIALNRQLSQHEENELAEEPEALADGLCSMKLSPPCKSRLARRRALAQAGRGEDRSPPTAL
Chain of Cytochrome P450 3A4 (P08684 whole entry): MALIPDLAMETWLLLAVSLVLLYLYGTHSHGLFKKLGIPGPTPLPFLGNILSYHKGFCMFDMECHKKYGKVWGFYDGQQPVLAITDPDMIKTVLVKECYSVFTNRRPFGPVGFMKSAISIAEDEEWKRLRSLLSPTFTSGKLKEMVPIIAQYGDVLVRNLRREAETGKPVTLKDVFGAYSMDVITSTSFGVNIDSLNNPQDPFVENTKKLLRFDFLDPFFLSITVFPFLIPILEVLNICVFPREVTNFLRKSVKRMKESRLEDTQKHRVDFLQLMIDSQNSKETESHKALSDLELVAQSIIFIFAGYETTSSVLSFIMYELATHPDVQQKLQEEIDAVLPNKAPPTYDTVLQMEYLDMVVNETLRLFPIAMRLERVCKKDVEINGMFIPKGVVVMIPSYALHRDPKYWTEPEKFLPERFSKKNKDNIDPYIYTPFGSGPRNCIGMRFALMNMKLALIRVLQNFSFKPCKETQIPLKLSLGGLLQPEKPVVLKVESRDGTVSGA
Chain of Cytochrome P450 2D6 (P10635 whole entry): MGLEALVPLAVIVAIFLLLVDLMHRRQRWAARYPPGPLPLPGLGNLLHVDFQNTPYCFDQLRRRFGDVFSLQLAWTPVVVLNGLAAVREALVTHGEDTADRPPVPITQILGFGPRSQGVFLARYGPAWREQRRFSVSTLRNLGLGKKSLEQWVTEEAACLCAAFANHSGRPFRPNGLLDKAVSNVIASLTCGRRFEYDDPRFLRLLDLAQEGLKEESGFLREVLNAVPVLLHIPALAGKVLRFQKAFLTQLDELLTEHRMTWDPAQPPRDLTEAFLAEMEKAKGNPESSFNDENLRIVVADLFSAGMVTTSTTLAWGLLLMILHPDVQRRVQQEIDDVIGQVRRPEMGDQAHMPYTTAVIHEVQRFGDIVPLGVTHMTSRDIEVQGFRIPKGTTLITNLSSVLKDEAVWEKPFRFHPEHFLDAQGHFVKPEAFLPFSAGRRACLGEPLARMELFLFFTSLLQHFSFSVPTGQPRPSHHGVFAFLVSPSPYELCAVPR
Chain of MAP kinase-interacting serine/threonine-protein kinase 2 (Q9HBH9 whole entry, the tested form may be a part): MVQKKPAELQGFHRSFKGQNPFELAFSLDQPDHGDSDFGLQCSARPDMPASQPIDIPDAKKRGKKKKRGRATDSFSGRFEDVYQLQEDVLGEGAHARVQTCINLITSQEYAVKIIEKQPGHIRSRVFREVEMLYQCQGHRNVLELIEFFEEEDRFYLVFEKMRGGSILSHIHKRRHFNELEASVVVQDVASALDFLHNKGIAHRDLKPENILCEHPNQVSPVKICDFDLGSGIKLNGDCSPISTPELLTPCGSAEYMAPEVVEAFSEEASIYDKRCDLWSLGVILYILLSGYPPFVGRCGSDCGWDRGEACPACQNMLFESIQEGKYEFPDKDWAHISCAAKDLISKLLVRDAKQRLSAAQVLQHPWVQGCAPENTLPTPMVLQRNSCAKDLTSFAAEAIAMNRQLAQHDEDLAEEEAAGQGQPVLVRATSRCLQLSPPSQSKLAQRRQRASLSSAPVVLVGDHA

Row | Compound | IC50 (Bcr/Abl fusion protein) [nM] | IC50 [1] [nM] | IC50 [2] [nM] | IC50 [3] [nM] | GI50 (K562 [6]) [nM] | also measured
1 | CCN1CCN(Cc2ccc(NC(=O)COc3ccc(-c4cccnc4)cc3)cc2C2CC2)CC1 | > 10000 | > 10000 | 130 |  |  | 
2 | O=C(CNc1ccc(-c2ccc(NC(=O)C3CC3)nc2)cc1)Nc1ccc(CN2CCNCC2)c(C(F)(F)F)c1 | 210 | 510 | 8 | 320 | 80 | IC50 (Cytochrome P450 2D6): > 20000 nM; solubility thermodynamic at 18 h, 500 µM [4]: 109 µg/mL (≈ 197 µM); IC50 [5]: 100 nM; IC50 (Cytochrome P450 3A4): 1100 nM; Papp [7]: 5.53 ×10⁻⁶ cm/s
3 | CCN1CCN(Cc2ccc(NC(=O)CNc3ccc(-c4cccnc4)cc3)cc2C(F)(F)F)CC1 | > 10000 | 350 | 11 |  |  | 
4 | O=C(COc1ccc(-c2cccnc2)cc1)Nc1ccc(CN2CCNCC2)c(C(F)(F)F)c1 | > 10000 | 350 | 12 |  |  | 
5 | CCN1CCN(Cc2ccc(NC(=O)Cc3ccc(Oc4cc(NC)ncn4)cc3)cc2C(F)(F)F)CC1 | > 10000 | 3690 | 22 |  |  | 
6 | Cc1ccc(NC(=O)c2ccc(CN3CCN(C)CC3)cc2)cc1Nc1nccc(-c2cccnc2)n1 [IMATINIB] |  |  |  |  |  | GI50 [8]: 260 nM; GI50 (K562 [9]): 200 nM; GI50 [10]: 60 nM; inhibition in vivo at 200 mg/kg (K562 [11]): 57%; GI50 [12]: 100 nM; GI50 [13]: 430 nM
7 | CCN1CCN(Cc2ccc(NC(=O)COc3ccc(-c4ccncc4)cc3)cc2C(F)(F)F)CC1 | > 10000 | > 10000 | 1910 |  |  | 
8 | CCN1CCN(Cc2ccc(NC(=O)Cc3ccc(Oc4ccnc(NC)c4)cc3)cc2C(F)(F)F)CC1 | 580 | 370 | 8 |  |  | 
9 | CC(C)C(=O)Nc1ccc(-c2ccc(NCC(=O)Nc3ccc(CN4CCNCC4)c(C(F)(F)F)c3)cc2)cn1 | > 10000 | 7700 | 130 | 860 | 3300 | IC50 [5]: > 10000 nM
10 | CCN1CCN(Cc2ccc(NC(=O)CNc3ccc(-c4ccc(NC(C)=O)nc4)cc3)cc2C(F)(F)F)CC1 | 380 | 5980 | 44 | 320 | 340 | IC50 (Cytochrome P450 2D6): > 20000 nM; IC50 [5]: 90 nM; IC50 (Cytochrome P450 3A4): 3200 nM; solubility thermodynamic at 18 h, 500 µM [14]: 0.6 µg/mL (≈ 1.08 µM); Papp [7]: 26.2 ×10⁻⁶ cm/s
11 | CCN1CCN(Cc2ccc(NC(=O)COc3ccc(-c4cccnc4)cc3)cc2C(F)(F)F)CC1 | > 10000 | 570 | 14 | 98 | > 10000 | 
12 | CCN1CCN(Cc2ccc(NC(=O)COc3ccc(-c4ccc(NC(C)=O)nc4)cc3)cc2C(F)(F)F)CC1 | 390 | 5680 | 33 | 680 | 100 | IC50 [5]: 170 nM
13 | CCN1CCN(Cc2ccc(NC(=O)COc3ccc(-c4ccc(C(=O)NC)nc4)cc3)cc2C(F)(F)F)CC1 | > 10000 | > 10000 | 6860 |  |  | 
14 | CCN1CCN(Cc2ccc(NC(=O)Cc3ccc(Oc4ccncc4)cc3)cc2C(F)(F)F)CC1 | 3880 | 540 | 10 |  |  | 
15 | CCN1CCN(Cc2ccc(CC(=O)Nc3ccc(Oc4cc(NC)ncn4)cc3)cc2C(F)(F)F)CC1 | > 10000 | > 10000 | 760 |  |  | 
16 | CCC1CCN(Cc2ccc(NC(=O)COc3ccc(-c4cccnc4)cc3)cc2C(F)(F)F)CC1 | > 10000 | 4510 | 82 |  |  | 
17 | CC(=O)Nc1ccc(-c2ccc(NCC(=O)Nc3ccc(CN4CCNCC4)c(C(F)(F)F)c3)cc2)cn1 | 880 | 3920 | 32 | 200 | 400 | IC50 (Cytochrome P450 2D6): > 20000 nM; solubility thermodynamic at 18 h, 500 µM [4]: 132 µg/mL (≈ 250 µM); IC50 [5]: 240 nM; IC50 (Cytochrome P450 3A4): 2400 nM; Papp [7]: 1.13 ×10⁻⁶ cm/s
18 | CCN1CCN(Cc2ccc(NC(=O)C(C)Oc3ccc(-c4cccnc4)cc3)cc2C(F)(F)F)CC1 (configuration not stated) | > 10000 | > 10000 | > 10000 |  |  | 
19 | CCN1CCC(Cc2ccc(NC(=O)COc3ccc(-c4cccnc4)cc3)cc2C(F)(F)F)CC1 | > 10000 | > 10000 | > 10000 |  |  | 
20 | CCN1CCN(Cc2ccc(NC(=O)COc3ccc(-c4ccccn4)cc3)cc2C(F)(F)F)CC1 | > 10000 | > 10000 | > 10000 |  |  | 
